Laboratory results as given in ChEMBL document CHEMBL4138126, “Synthesis, antiproliferative, anti-tubulin activity, and docking study of new 1,2,4-triazoles as potential combretastatin analogues” (Eur J Med Chem, 2017).

Tests used:
SN12C = assay: Growth inhibition of human SN12C cells assessed as cell growth at 10 uM after 48 hrs by sulforhodamine B assay; type: functional; details: read-out: Activity
How it was run: (§1)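 NCI 60-cell-line panel from nine tumour types (leukaemia, lung, colon, CNS, melanoma, ovarian, renal, prostate, breast). Each compound was added at one single concentration, and cultures were incubated for 48 h. Results are reported as percent growth inhibition.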

BT-549 = assay: Growth inhibition of human BT549 cells assessed as cell growth at 10 uM after 48 hrs by sulforhodamine B assay; type: functional; details: BT-549, 48 h, read-out: Activity
How it was run: (§2)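 NCI 60-cell-line panel screen (nine cancer types). Compounds added at single concentration 10^-5 M, cultures incubated 48 h; growth inhibition percentages reported.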

MDA-MB-468 = assay: Growth inhibition of human MDA-MB-468 cells assessed as cell growth at 10 uM after 48 hrs by sulforhodamine B assay; type: functional; details: MDA-MB-468, 48 h, read-out: Activity; how it was run: as §2
SK-MEL-28 = assay: Growth inhibition of human SK-MEL-28 cells assessed as cell growth at 10 uM after 48 hrs by sulforhodamine B assay; type: functional; details: SK-MEL-28, 48 h, read-out: Activity; how it was run: as §2
[1] = Inhibition of beta tubulin polymerisation in human HepG2 cells incubated for 2 hrs using TMB substrate by ELISA; type: cell-based; details: HepG2, 2 h
IGROV-1 = assay: Growth inhibition of human IGROV1 cells assessed as cell growth at 10 uM after 48 hrs by sulforhodamine B assay; type: functional; details: IGROV-1, 48 h, read-out: Activity; how it was run: as §2
ACHN = assay: Growth inhibition of human ACHN cells assessed as cell growth at 10 uM after 48 hrs by sulforhodamine B assay; type: functional; details: read-out: Activity; how it was run: as §2
HCC 2998 = assay: Growth inhibition of human HCC2998 cells assessed as cell growth at 10 uM after 48 hrs by sulforhodamine B assay; type: functional; details: HCC 2998, 48 h, read-out: Activity; how it was run: as §2
COLO 205 = assay: Growth inhibition of human COLO205 cells assessed as cell growth at 10 uM after 48 hrs by sulforhodamine B assay; type: functional; details: COLO 205, 48 h, read-out: Activity; how it was run: as §2
A549 = assay: Growth inhibition of human A549/ATCC cells assessed as cell growth at 10 uM after 48 hrs by sulforhodamine B assay; type: functional; details: A549, 48 h, read-out: Activity; how it was run: as §2
HL-60(TB) = assay: Growth inhibition of human HL-60(TB) cells assessed as cell growth at 10 uM after 48 hrs by sulforhodamine B assay; type: functional; details: HL-60, 48 h, read-out: Activity
How it was run: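 Screened by the NCI in its 60-cell-line panel covering nine cancer types, including leukemia. Compounds were added at a single concentration, and the cultures were incubated for 48 h. Results are reported as percent growth inhibition.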

K562 = assay: Growth inhibition of human K562 cells assessed as cell growth at 10 uM after 48 hrs by sulforhodamine B assay; type: functional; details: K562, 48 h, read-out: Activity; how it was run: as §2
NCI-H460 = assay: Growth inhibition of human NCI-H460 cells assessed as cell growth at 10 uM after 48 hrs by sulforhodamine B assay; type: functional; details: NCI-H460, 48 h, read-out: Activity; how it was run: as §2
EKVX = assay: Growth inhibition of human EKVX cells assessed as cell growth at 10 uM after 48 hrs by sulforhodamine B assay; type: functional; details: read-out: Activity; how it was run: as §2
U-251 = assay: Growth inhibition of human U251 cells assessed as cell growth at 10 uM after 48 hrs by sulforhodamine B assay; type: functional; details: U-251, 48 h, read-out: Activity; how it was run: as §1
TK-10 = assay: Growth inhibition of human TK10 cells assessed as cell growth at 10 uM after 48 hrs by sulforhodamine B assay; type: functional; details: TK-10, 48 h, read-out: Activity; how it was run: as §1
CAKI-1 = assay: Growth inhibition of human CAKI-1 cells assessed as cell growth at 10 uM after 48 hrs by sulforhodamine B assay; type: functional; details: CAKI-1, 48 h, read-out: Activity; how it was run: as §2
MDA-MB-231 = assay: Growth inhibition of human MDA-MB-231 cells assessed as cell growth at 10 uM after 48 hrs by sulforhodamine B assay; type: functional; details: MDA-MB-231, 48 h, read-out: Activity; how it was run: as §2
SR = assay: Growth inhibition of human SR cells assessed as cell growth at 10 uM after 48 hrs by sulforhodamine B assay; type: functional; details: read-out: Activity; how it was run: as §1
HL-60 = assay: Cytotoxicity in human HL60 cells assessed as reduction in cell viability incubated for 48 hrs by MTT assay; type: functional, cell-based; details: HL-60, 48 h
How it was run: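 HepG2 and HL60 (ATCC) grown in DMEM with 10% FBS, 2 mM L-glutamine, penicillin/streptomycin, amphotericin B at 37 °C, 5% CO2. Samples dissolved in DMSO, diluted thousandfold in assay. Cells seeded in serum-free medium, treated with serial concentrations 48 h; MTT 4 h, formazan dissolved in acidified isopropanol, A570. Triplicates averaged; viability relative to untreated/vehicle control.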

UO-31 = assay: Growth inhibition of human UO31 cells assessed as cell growth at 10 uM after 48 hrs by sulforhodamine B assay; type: functional; details: UO-31, 48 h, read-out: Activity; how it was run: as §1
MOLT-4 = assay: Growth inhibition of human MOLT4 cells assessed as cell growth at 10 uM after 48 hrs by sulforhodamine B assay; type: functional; details: MOLT-4, 48 h, read-out: Activity; how it was run: as §2
SK-MEL-5 = assay: Growth inhibition of human SK-MEL-5 cells assessed as cell growth at 10 uM after 48 hrs by sulforhodamine B assay; type: functional; details: SK-MEL-5, 48 h, read-out: Activity; how it was run: as §2
UACC-62 = assay: Growth inhibition of human UACC62 cells assessed as cell growth at 10 uM after 48 hrs by sulforhodamine B assay; type: functional; details: UACC-62, 48 h, read-out: Activity; how it was run: as §1
Hs-578T = assay: Growth inhibition of human Hs 578T cells assessed as cell growth at 10 uM after 48 hrs by sulforhodamine B assay; type: functional; details: read-out: Activity; how it was run: as §2
HOP-62 = assay: Growth inhibition of human HOP62 cells assessed as cell growth at 10 uM after 48 hrs by sulforhodamine B assay; type: functional; details: HOP-62, 48 h, read-out: Activity; how it was run: as §2
UACC-257 = assay: Growth inhibition of human UACC257 cells assessed as cell growth at 10 uM after 48 hrs by sulforhodamine B assay; type: functional; details: UACC-257, 48 h, read-out: Activity; how it was run: as §1
SF-268 = assay: Growth inhibition of human SF268 cells assessed as cell growth at 10 uM after 48 hrs by sulforhodamine B assay; type: functional; details: SF-268, 48 h, read-out: Activity; how it was run: as §2
HepG2 = assay: Inhibition of beta tubulin polymerisation in human HepG2 cells incubated for 2 hrs using TMB substrate by ELISA relative to untreated control; type: cell-based; parameters: concentration or dose not given beside the values; details: dose or concentration not given here
NCI-H322M = assay: Growth inhibition of human NCI-H322M cells assessed as cell growth at 10 uM after 48 hrs by sulforhodamine B assay; type: functional; details: read-out: Activity; how it was run: as §2
OVCAR-8 = assay: Growth inhibition of human OVCAR8 cells assessed as cell growth at 10 uM after 48 hrs by sulforhodamine B assay; type: functional; details: OVCAR-8, 48 h, read-out: Activity; how it was run: as §2
HCT-116 = assay: Growth inhibition of human HCT116 cells assessed as cell growth at 10 uM after 48 hrs by sulforhodamine B assay; type: functional; details: HCT-116, 48 h, read-out: Activity; how it was run: as §2

CCOc1ccc(-n2nc(C(=O)NCc3cc(F)cc(F)c3)nc2-c2cc(OC)c(OC)c(OC)c2)cc1
growth at 10 µM (SN12C): 67.8%
growth at 10 µM (BT-549): 68.7%
growth at 10 µM (MDA-MB-468): 73.6%
growth at 10 µM (SK-MEL-28): 65.3%
IC50 [1]: 1400 nM
growth at 10 µM (IGROV-1): 62.5%
growth at 10 µM (ACHN): 54.4%
growth at 10 µM (HCC 2998): 84%
growth at 10 µM (COLO 205): 65%
growth at 10 µM (A549): 57%
growth at 10 µM (HL-60(TB)): 61.4%
growth at 10 µM (K562): 62%
growth at 10 µM (NCI-H460): 66.1%
growth at 10 µM (EKVX): 62.8%
growth at 10 µM (U-251): 74.3%
growth at 10 µM (TK-10): 79.9%
growth at 10 µM (CAKI-1): 44.4%
growth at 10 µM (MDA-MB-231): 43.1%
growth at 10 µM (SR): 64%
IC50 (HL-60): 950 nM
growth at 10 µM (UO-31): 25.8%
growth at 10 µM (MOLT-4): 45.1%
growth at 10 µM (SK-MEL-5): 50.1%
growth at 10 µM (UACC-62): 57.9%
growth at 10 µM (Hs-578T): 75.7%
growth at 10 µM (HOP-62): 75.2%
growth at 10 µM (UACC-257): 50.5%
growth at 10 µM (SF-268): 65.5%
inhibition (HepG2): 71.8%
growth at 10 µM (NCI-H322M): 61.5%
growth at 10 µM (OVCAR-8): 75%
growth at 10 µM (HCT-116): 49.7%
